Measured values reported in ChEMBL document CHEMBL1134464, “Synthesis, antimalarial activity, biomimetic iron(II) chemistry, and in vivo metabolism of novel, potent C-10-phenoxy derivatives of dihydroartemisinin” (J Med Chem, 2001).

Experiments:
Mus musculus [1] = assay: In vivo antimalarial activity against Plasmodium yoelii when administered subcutaneously; format: functional; conditions: sc
Mus musculus [2] = assay: In vivo antimalarial activity against Plasmodium berghei when administered perorally; format: functional; conditions: po
Plasmodium yoelii = assay: In vivo antimalarial activity against Plasmodium yoelii when administered subcutaneously; conditions: Mus musculus, sc
Mus musculus [3] = assay: In vivo antimalarial activity against Plasmodium berghei; format: functional
Plasmodium falciparum [4] = assay: In vitro antimalarial activity against chloroquine-sensitive Plasmodium falciparum HB3; format: functional, organism-based
Summary of the method: (§1)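 48-h [3H]hypoxanthine incorporation assay on P. falciparum cultured in human erythrocytes in RPMI 1640 with 25 mM HEPES, 32 mM NaHCO3 and 10% human serum, gassed 3% O2/4% CO2/93% N2. Assay at 2% parasitemia and 0.5% hematocrit, with DMSO stocks diluted in medium, run in triplicate. 0.5 μCi hypoxanthine added after 24 h at 37 °C, then 24 h more. IC50 interpolated from probit of log dose–response.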

Plasmodium falciparum [5] = assay: In vitro antimalarial activity against chloroquine-resistant Plasmodium falciparum K1; format: functional, organism-based; summary of the method: as §1
Plasmodium berghei = assay: In vivo antimalarial activity against Plasmodium berghei

| SMILES | IC50 (Plasmodium falciparum [4]) [nM] | IC50 (Plasmodium falciparum [5]) [nM] | further results |
| --- | --- | --- | --- |
| C[C@H]1[C@H](OC(=O)CCC(=O)[O-])O[C@@H]2O[C@@]3(C)CC[C@H]4[C@H](C)CC[C@@H]1[C@@]24OO3.[Na+] [SODIUM ARESUNATE] |  |  | ED90 (Mus musculus [1]): 13.5 mg/kg; ED50 (Mus musculus [2]): 4 mg/kg; ED90 (Mus musculus [2]): 13 mg/kg; ED50 (Plasmodium yoelii): 3.6 mg/kg |
| C[C@H]1[C@@H](Oc2ccccc2)O[C@@H]2OC3(C)CC[C@H]4[C@H](C)CC[C@@H]1[C@@]24OO3 (single isomer, unassigned) | 3.24 | 3.66 | ED50 (Mus musculus [3]): 3.09 mg/kg |
| C[C@H]1[C@H](Oc2ccccc2)O[C@@H]2OC3(C)CC[C@H]4[C@H](C)CC[C@@H]1[C@@]24OO3 (single isomer, unassigned) | 2.61 | 2.97 |  |
| C[C@@H]1CC[C@H]2[C@@H](C)C(=O)O[C@@H]3O[C@@]4(C)CC[C@@H]1[C@]32OO4 [ARTEMISININ] | 9.67 | 11.2 |  |
| Cc1ccc(O[C@H]2O[C@@H]3OC4(C)CC[C@H]5[C@H](C)CC[C@@H]([C@H]2C)[C@@]35OO4)cc1 (single isomer, unassigned) | 3.24 | 3.92 |  |
| C[C@H]1[C@@H](Oc2ccc(F)cc2)O[C@@H]2OC3(C)CC[C@H]4[C@H](C)CC[C@@H]1[C@@]24OO3 (single isomer, unassigned) | 2.88 | 4.58 |  |
| C[C@H]1[C@@H](O)O[C@@H]2O[C@@]3(C)CC[C@H]4[C@H](C)CC[C@@H]1[C@@]24OO3 [ARTENIMOL] |  |  | ED50 (Plasmodium berghei): 1.95 mg/kg |
| Cc1ccc(O[C@@H]2O[C@@H]3OC4(C)CC[C@H]5[C@H](C)CC[C@@H]([C@H]2C)[C@@]35OO4)cc1 (single isomer, unassigned) | 2.87 | 3.18 |  |
| C[C@H]1[C@@H](Oc2ccc(C(F)(F)F)cc2)O[C@@H]2OC3(C)CC[C@H]4[C@H](C)CC[C@@H]1[C@@]24OO3 (single isomer, unassigned) | 3.9 | 5.29 | ED90 (Mus musculus [1]): 3.1 mg/kg; ED50 (Mus musculus [3]): 2.12 mg/kg; ED50 (Mus musculus [2]): 2.7 mg/kg; ED90 (Mus musculus [2]): 5.4 mg/kg; ED50 (Plasmodium yoelii): 2.2 mg/kg |
| C[C@H]1[C@H](Oc2ccc(C(F)(F)F)cc2)O[C@@H]2OC3(C)CC[C@H]4[C@H](C)CC[C@@H]1[C@@]24OO3 (single isomer, unassigned) | 3.42 | 4.62 |  |
| CO[C@H]1O[C@@H]2O[C@@]3(C)CC[C@H]4[C@H](C)CC[C@@H]([C@H]1C)[C@@]24OO3 [ARTEMETHER] | 3.42 | 4.55 | ED50 (Mus musculus [3]): 6.02 mg/kg |
| COc1ccc(O[C@@H]2O[C@@H]3OC4(C)CC[C@H]5[C@H](C)CC[C@@H]([C@H]2C)[C@@]35OO4)cc1 (single isomer, unassigned) | 3.32 | 3.86 |  |
| COc1ccc(O[C@H]2O[C@@H]3OC4(C)CC[C@H]5[C@H](C)CC[C@@H]([C@H]2C)[C@@]35OO4)cc1 (single isomer, unassigned) |  | 4.58 |  |
| C[C@H]1[C@H](Oc2ccc(F)cc2)O[C@@H]2OC3(C)CC[C@H]4[C@H](C)CC[C@@H]1[C@@]24OO3 (single isomer, unassigned) | 4.04 | 5.7 |  |
